High-throughput results as filed in PubChem.
CYP2C19 inhib – human CYP2C19 inhibition | P33261 | CYP2C19 Supersomes, luciferin-H EGE luminescence, 30 min | inhibition, % at 5 µM | 96,000 compounds, 21% hits;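 active = CYP2C19 inhibition above a set limit at 5 µM in the primary screen, cut at about 50% in these data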;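 note: plate controls were negative control wells for no effect and 2.5 mM tranylcypromine positive control for full effect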
CYP2C9 activ – activators of human CYP2C9; AID 1024; P11712; recombinant CYP2C9, luciferin-H conversion, luminescence; stronger effect = higher value; factor 1 = untreated enzyme, 0 = blocked; activation factor at 5 µM; 96,000 compounds, 1.4% hits;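 active = activation factor of 2 or more for CYP2C9 at a 5 µM dose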;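 note: 0 = sulfaphenazole-blocked wells and 1 = vehicle-only wells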
Target sequence (P11712 whole entry, looked up): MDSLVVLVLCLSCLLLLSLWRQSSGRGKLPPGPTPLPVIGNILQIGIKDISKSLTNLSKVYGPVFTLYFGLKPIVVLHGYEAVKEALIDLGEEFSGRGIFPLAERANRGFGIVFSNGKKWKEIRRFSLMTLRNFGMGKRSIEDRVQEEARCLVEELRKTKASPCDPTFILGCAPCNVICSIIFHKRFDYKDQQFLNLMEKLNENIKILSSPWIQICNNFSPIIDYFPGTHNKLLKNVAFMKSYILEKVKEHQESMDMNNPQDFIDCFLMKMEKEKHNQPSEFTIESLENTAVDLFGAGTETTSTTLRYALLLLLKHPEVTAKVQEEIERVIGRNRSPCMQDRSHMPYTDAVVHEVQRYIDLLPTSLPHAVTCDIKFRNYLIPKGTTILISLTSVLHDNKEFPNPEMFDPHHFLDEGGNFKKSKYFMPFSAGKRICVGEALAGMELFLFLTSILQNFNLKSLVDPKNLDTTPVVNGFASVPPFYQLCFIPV
CYP2C19 activ – cytochrome P450 2C19 (human) activation; P33261; recombinant CYP2C19, luciferin-H EGE luminescence; stronger effect = higher value; 0 = fully inhibited enzyme, 1 = untreated enzyme; activation factor at 5 µM; 96,000 tested, under 10 active;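 active = activation factor of at least 2 at 5 µM in the primary screen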;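 note: 0 = wells with 2.5 mM tranylcypromine and 1 = vehicle-only wells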
Ecoli WT expand – blocks growth of wild type E. coli BW25113; OD600 absorbance; growth inhibition, % at 100 µM; 98,000 compounds, 0.15% hits;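 active = growth inhibition above about 50% at one test dose, limit read from the data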;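 note: growth measured after 20 h incubation at 37 °C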
Ecoli tolC – blocks growth of E. coli BW25113 tolC mutant | growth inhibition, % at 10 µM (by protocol) | OD615 | 65,000 compounds, 2.2% hits;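 active = growth inhibition at or above a cutoff equal to the mean over every tested compound plus 3 SD, cut at about 60% in these data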;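 note: growth measured after 20 h incubation at 37 °C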
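signal = optical density read at 615 nm | test system = E. coli ΔtolC::kan strain BW25113 | timing = 20 h compound exposure of bacteria at 37 °C | buffer or medium = LB medium plus 50 µg/mL kanamycin | compound dosing = 10 µM final, single dose | evaluation = % inhibition of E. coli growth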
CYP2C9 inhib – human CYP2C9 inhibition | 96,000 compounds, 20% hits | inhibition, % at 5 µM | P11712 | CYP2C9 Supersomes, luciferin-H conversion, luminescence;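 active = blocking of liver enzyme CYP2C9 beyond about 50% at 5 µM, limit read from the data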
* marks the source's active call; other numbers are inactive results; nt = not tested or not shown. Only some compounds are listed: those with a hit (about 29% of all), similar ones and a draw of the others.

SMILES | CYP2C19 inhib | CYP2C9 activ | CYP2C19 activ | Ecoli WT expand | Ecoli tolC | CYP2C9 inhib
COc1ccc(CCNC(=O)c2sc3cc(C)ccc3c2Cl)cc1 | 50.2* | 0.4 | 0.5 | -15.0 | nt | 55.9*
CCn1c(SCc2cccc(C(=O)O)c2)nnc1-c1ccccc1 | -0.9 | 0.9 | 1 | 2.0 | -3.1 | 5.9
COc1ccc(NC(=O)C(C)N(c2ccc(C)cc2)S(C)(=O)=O)c(OC)c1 (stereo not drawn) | 90.0* | 0.5 | 0.1 | 1.0 | 0.7 | 51.6*
COC(=O)c1ccc(C)c(NC(=O)C2COc3ccccc3O2)c1 (stereo not drawn) | 78.5* | 0.2 | 0.2 | 5.0 | 24.0 | 79.4*
CCn1c(C)[n+](CC(O)COCC2CC=CCC2)c2ccccc21 (stereo not drawn) | -13.4 | 1 | 1.1 | -3.0 | nt | -3.6
COc1ccc2c(c1OC)C(=O)OC2Nc1ncc(Br)cc1Br (stereo not drawn) | 0.3 | 1 | 1 | 7.0 | nt | 1.0
COC(CNC(=O)C1CC(=O)N(CCc2ccccc2)C1)OC (stereo not drawn) | -6.7 | 1 | 1.1 | 1.0 | nt | -1.9
C=CCNC(=O)c1onc(CSc2cccc(Cl)c2)c1C(=O)O | 11.9 | 0.3 | 0.9 | -8.0 | nt | 67.5*
Cc1cccc(C(C)C)c1-n1nnnc1-c1ccccc1 | 70.4* | 0.2 | 0.3 | 4.0 | 44.8 | 82.4*
O=C(CN(C(=O)Cn1nnc(-c2cccs2)n1)c1cnc2ccccc2c1)NCC1CCCO1 (stereo not drawn) | 34.9 | 0.3 | 0.7 | 2.0 | 13.6 | 74.6*
Cc1ccc(CNCc2ccccc2Cl)cc1 | 99.0* | 0.8 | 0 | 24.0 | nt | 21.1
CCOCCCNC(=O)C1CCCCN1S(=O)(=O)c1ccc(F)cc1 (stereo not drawn) | 19.2 | 0.9 | 0.8 | 3.0 | -17.0 | 6.4
CCn1c(SCc2ccc(C(=O)Nc3nccs3)cc2)nnc1-c1ccc(NC(C)=O)cc1 | 41.5 | 0.2 | 0.6 | -2.0 | nt | 84.8*
COCC(C)n1c(C)cc(C(=O)CSc2nnc(N)s2)c1C (stereo not drawn) | 0.8 | 0.9 | 1 | 0.0 | nt | 7.4
CCn1c(SCC(=O)N2CCCc3ccccc32)nc2ccccc2c1=O | 69.4* | 0 | 0.3 | -8.0 | 40.4 | 96.8*
COc1cccc(C2=CC(c3ccc(OC)c(OC)c3OC)n3nnnc3N2)c1 (stereo not drawn) | 52.3* | 0.2 | 0.5 | -2.0 | 7.2 | 81.0*
CSC1=N/C(=C\c2ccccc2)C(=O)N1C | 2.3 | 0.9 | 1 | 13.0 | nt | 14.7
C=CCNCC(=O)NN=C(c1ccccc1)c1ccccc1 | 20.2 | 0.9 | 0.8 | 6.0 | nt | 9.3
CC(C)C(=O)Nc1ccc(Sc2ccc(F)cc2)cc1 | 37.7 | 0.8 | 0.6 | -6.0 | nt | 24.0
COC(=O)c1cc2sccc2n1Cc1nc(-c2ccc(OC)cc2)oc1C | 30.9 | 0.5 | 0.7 | -4.0 | 0.2 | 48.4
Cc1ccc(NC(=O)N(CCCN2CCOCC2)Cc2cccs2)cc1C | 63.4* | 0.5 | 0.4 | -4.0 | nt | 52.9*
COc1cccc(S(=O)(=O)Nc2ccc(C(=O)N3CCN(C(=O)c4ccco4)CC3)cc2)c1 | nt | nt | nt | nt | 2.5 | nt
CCOC(=O)CCNCC1COc2ccccc2O1 (stereo not drawn) | 74.8* | 1 | 0.3 | 1.0 | -2.2 | 1.8
COc1ccc(NC(=O)C23CCC(C2)C(C)(C)C3=O)cc1 (stereo not drawn) | 34.1 | 0.8 | 0.7 | -2.0 | 0.9 | 21.4
Cc1ccc(C(=O)Nc2nc(=O)n(C(=O)CC(C)C)s2)cc1 | 7.5 | 0.2 | 0.9 | -13.0 | nt | 84.1*
SMILES | CYP2C19 inhib | CYP2C9 activ | CYP2C19 activ | Ecoli WT expand | Ecoli tolC | CYP2C9 inhib
COc1ccc(Cl)cc1N(C)C(=O)CCc1nc(-c2ccc(C)cc2)no1 | 91.5* | 0.1 | 0.1 | -24.0 | 89.6* | 93.8*
COc1cccc(NC(=O)COC(=O)c2c(-c3ccccc3)noc2C)c1 | 60.3* | 0.4 | 0.4 | -10.0 | nt | 60.2*
C(=N\Nc1nc(Nc2ccccc2)nc(N2CCOCC2)n1)/c1c[nH]c2ccccc12 | 99.9* | 0.1 | 0 | -1.0 | nt | 87.5*
COc1ccc(C(=O)NCCc2cn3ccc(C)cc3n2)cc1 | 74.6* | 0.8 | 0.3 | -2.0 | nt | 24.4
COC(=O)c1ccc(OC)c(CSc2nnc(COc3ccc(OC)cc3)o2)c1 | 38.4 | 0.3 | 0.6 | -16.0 | 40.2 | 69.1*
COCc1c(C(=O)OCC(=O)N2c3ccccc3CC2C)oc2ccccc12 (stereo not drawn) | 52.9* | 1.1 | 0.5 | 7.0 | -1.3 | -7.9
Cc1cc(N2C(=O)CCC2=O)ccc1NC(=O)c1cccs1 | -5.4 | 1.1 | 1.1 | 2.0 | nt | -6.5
CC(Sc1nc(-c2ccccc2)cc(C(F)(F)F)n1)C(=O)Nc1sc2c(c1C#N)CCC2 (stereo not drawn) | 13.7 | 0.4 | 0.9 | -14.0 | nt | 64.4*
C/C(=C\c1ccco1)C1C(C#N)=C(N)OC2=C1C(=O)CC(C)(C)C2 (stereo not drawn) | 92.9* | 0.1 | 0.1 | 2.0 | -1.0 | 90.8*
Cc1cc(C)n2nc(SCC3COc4ccccc4O3)nc2n1 (stereo not drawn) | 29.8 | 0.8 | 0.7 | 9.0 | 9.9 | 16.1
COC(=O)c1cc(COc2ccc3oc(C)c(C(=O)OC(C)C)c3c2)c(C)o1 | 88.0* | 0.2 | 0.1 | 3.0 | nt | 84.4*
O=C(C1CCN(S(=O)(=O)c2ccc3ccccc3c2)CC1)N1CCN(c2ncccn2)CC1 | 70.8* | 1.7 | 0.3 | -6.0 | 9.1 | -71.4
CCN(CC)CCNc1ncnc2c1sc1nc(N3CCOCC3)c3c(c12)CC(C)(C)SC3 | 21.9 | 0.8 | 0.8 | 15.0 | nt | 23.3
Cc1cc(NC(=O)CCC(=O)N(CC(=O)NC2CCCC2)Cc2ccc(F)cc2)no1 | 12.0 | 0.8 | 0.9 | 1.0 | 6.8 | 19.0
Cc1ccc(C)c(OCC(O)CN2C(C)CCCC2C)c1 (stereo not drawn) | 4.5 | 1.1 | 1 | 1.0 | -10.8 | -13.5
Cc1ccc(CSCC(=O)N/N=C/c2ccc(OCC(=O)Nc3ccc(C)cc3)cc2)cc1 | 28.6 | 0.7 | 0.7 | -1.0 | nt | 29.7
COc1ccc(Cn2c(CCC(=O)Nc3ccc(C)cc3)nc3cccnc32)cc1 | 60.9* | 0.6 | 0.4 | -18.0 | nt | 37.6
Cc1ccc2oc(-c3cccc(NC(=O)c4ccc(Br)o4)c3C)nc2c1 | 14.4 | 0.7 | 0.9 | -5.0 | nt | 27.1
S=c1[nH]ncn1/N=C/c1ccccn1 | 3.3 | 0.6 | 1 | 1.0 | nt | 35.7
CSc1nc(N(C)NC(=O)c2ccc(Cl)cc2)c2ccccc2n1 | -0.3 | 0.8 | 1 | -4.0 | nt | 17.4
CCNC(=O)NC(=O)C(C)Sc1nc2ccccc2n1CC(C)C (stereo not drawn) | 18.7 | 1.3 | 0.8 | 7.0 | nt | -29.9
C#CCOC(=O)CCC(=O)NCCc1ccccc1 | 67.3* | 0.7 | 0.3 | 2.0 | -10.9 | 26.3
COc1ccc(C(=O)NCc2ccc(C)cc2)cc1S(=O)(=O)N1CCCc2ccccc21 | 67.1* | 0.3 | 0.3 | -16.0 | nt | 74.1*
